Experimental findings from ChEMBL document CHEMBL3352241, “Design, synthesis and pharmacological evaluation of chalcone derivatives as acetylcholinesterase inhibitors” (Bioorg Med Chem, 2014) are described below.

For data set [1], the target named is T1, Acetylcholinesterase (Homo sapiens, UniProt P22303). In words: Inhibition of AChE (unknown origin) using acetylthiocholine iodide as substrate incubated for 25 mins by Ellman's method. The method, boiled down:
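Ellman spectrophotometric assay, slightly modified. Compounds were dissolved in tween 80 (0.06% final per reaction), then diluted in 2% tween 80–water. The enzyme, substrate (acetylthiocholine iodide for AChE, butyrylthiocholine iodide for BuChE) and compound were incubated in Na2HPO4/NaH2PO4 buffer pH 8.0 at 30 °C for 25 min. The reaction was stopped with 20% SDS, 10 mmol/L DTNB was added, and absorbance was read at 412 nm. Five concentrations per compound, in triplicate, spanned 20–80% inhibition. IC50 was calculated by the Bliss method and reported as mean ± SD.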

Another data set concerns the target Cholinesterase (Homo sapiens, UniProt P06276). The data set is described as follows: Inhibition of BuChE (unknown origin) using butyrylthiocholine iodide as substrate incubated for 25 mins by Ellman's method. The method, boiled down: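 Ellman spectrophotometric assay, slightly modified. Compounds were dissolved in tween 80 (0.06% final per reaction), then diluted in 2% tween 80–water. The enzyme, substrate (acetylthiocholine iodide for AChE, butyrylthiocholine iodide for BuChE) and compound were incubated in Na2HPO4/NaH2PO4 buffer pH 8.0 at 30 °C for 25 min. IC50 was calculated by the Bliss method and reported as mean ± SD.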

Data set [2] is described as follows: Octanol-water partition coefficient, log P of the compound at pH 7.4 by classical shake-flask method. Type of data set: physicochemical.
Data set [3] concerns the target Cholinesterases; ACHE & BCHE (Homo sapiens) (UniProt P06276+P22303). The data set is described as follows: Selectivity ratio of IC50 for BChE (unknown origin) to IC50 for AChE (unknown origin).
Data set [4] deals with T1, Acetylcholinesterase. The data set is described as follows: Non-competitive inhibition of AChE (unknown origin) incubated for 25 mins by Lineweaver-Burk plot analysis.
The target in data set [5] is T1, Acetylcholinesterase. In words: Competitive inhibition of AChE (unknown origin) incubated for 25 mins by Lineweaver-Burk plot analysis.

Chain of Cholinesterase (P06276 whole entry): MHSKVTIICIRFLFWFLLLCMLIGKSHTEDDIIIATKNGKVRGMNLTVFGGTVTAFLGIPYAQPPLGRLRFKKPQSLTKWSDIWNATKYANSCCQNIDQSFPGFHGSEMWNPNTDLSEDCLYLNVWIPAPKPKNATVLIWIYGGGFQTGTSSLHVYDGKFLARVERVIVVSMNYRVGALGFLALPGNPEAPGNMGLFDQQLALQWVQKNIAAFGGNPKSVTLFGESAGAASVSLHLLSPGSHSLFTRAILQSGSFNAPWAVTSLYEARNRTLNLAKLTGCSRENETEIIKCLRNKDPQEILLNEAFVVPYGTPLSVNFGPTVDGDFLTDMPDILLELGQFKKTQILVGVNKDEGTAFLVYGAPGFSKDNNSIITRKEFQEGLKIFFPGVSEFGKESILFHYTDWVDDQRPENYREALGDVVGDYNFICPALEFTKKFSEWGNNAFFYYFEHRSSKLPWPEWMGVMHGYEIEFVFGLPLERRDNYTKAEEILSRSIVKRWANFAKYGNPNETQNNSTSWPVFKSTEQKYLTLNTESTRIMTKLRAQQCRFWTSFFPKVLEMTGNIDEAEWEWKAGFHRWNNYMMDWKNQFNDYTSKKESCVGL
Chain of Cholinesterases; ACHE & BCHE (Homo sapiens) (P06276 whole entry, looked up): as the sequence (P06276 whole entry) above
Chain of Cholinesterases; ACHE & BCHE (Homo sapiens) (P22303 whole entry, looked up): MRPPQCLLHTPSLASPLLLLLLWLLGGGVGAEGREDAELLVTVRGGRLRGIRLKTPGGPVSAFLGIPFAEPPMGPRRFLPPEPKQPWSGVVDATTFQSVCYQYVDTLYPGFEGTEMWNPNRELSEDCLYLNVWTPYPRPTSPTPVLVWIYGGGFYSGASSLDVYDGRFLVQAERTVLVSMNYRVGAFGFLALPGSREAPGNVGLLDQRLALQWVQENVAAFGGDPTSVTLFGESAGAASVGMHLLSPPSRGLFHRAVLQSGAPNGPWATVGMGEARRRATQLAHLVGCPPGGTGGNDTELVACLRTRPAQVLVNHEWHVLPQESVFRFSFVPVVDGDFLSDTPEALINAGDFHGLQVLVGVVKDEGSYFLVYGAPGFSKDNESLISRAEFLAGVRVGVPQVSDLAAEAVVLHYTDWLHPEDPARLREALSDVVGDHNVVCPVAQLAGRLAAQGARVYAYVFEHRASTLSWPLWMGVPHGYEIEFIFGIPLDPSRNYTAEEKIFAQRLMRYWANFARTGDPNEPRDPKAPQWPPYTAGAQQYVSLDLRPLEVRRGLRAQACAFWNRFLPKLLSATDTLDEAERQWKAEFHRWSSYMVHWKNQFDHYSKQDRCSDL
T1 sequence (P22303 whole entry): as the sequence (P22303 whole entry, looked up) above

Regarding `CCN(CC)CCCOc1ccc(C(=O)/C=C/c2ccccc2)cc1`, the values for the IC50 against Acetylcholinesterase [1] and against Cholinesterase were 22.5 µM and 20.1 µM, respectively. Further, in data set [2], the logD stood at 1.71. The Ratio IC50 in data set [3] amounted to 0.89.

As for `CCCN(CCC)CCCCCCOc1ccc(C(=O)/C=C/c2ccccc2)cc1`, the IC50 was found to be 44.1 µM at Acetylcholinesterase [1] and 40.7 µM on Cholinesterase. In addition, in data set [2], the log distribution coefficient (logD) turned out to be 2.07. In addition, the Ratio IC50 in data set [3] amounted to 0.92.

Regarding `CCCN(CCC)CCCCOc1ccc(C(=O)/C=C/c2ccccc2)cc1`, the IC50 against Acetylcholinesterase [1] was found to be 5.91 µM; against Cholinesterase it was 8.84 µM. In data set [2], this molecule came in with a logD of 1.95. Besides, the Ratio IC50 in data set [3] came to 1.5.

In the case of `CCN(CC)CCOc1ccc(C(=O)/C=C/c2ccccc2)cc1`, the IC50 came to 7.63 µM at Acetylcholinesterase [1] and 31.6 µM against Cholinesterase. In data set [2], this molecule had a logD of 1.61. Besides, the Ratio IC50 in data set [3] was 4.14.

Regarding `CCCN(CCC)CCCOc1ccc(C(=O)/C=C/c2ccccc2)cc1`, the values for the half-inhibitory concentration (IC50) against Acetylcholinesterase [1] and against Cholinesterase were 24.6 µM and 10.1 µM, respectively. Also, the logD in data set [2] is 1.91. Also, the Ratio IC50 in data set [3] was 0.41.

`CN(C)CCCOc1ccc(C(=O)/C=C/c2ccccc2)cc1`: the IC50 at Acetylcholinesterase [1] was 10.5 µM; against Cholinesterase, 32.3 µM. Further, the logD in data set [2] was 1.59. Also, the Ratio IC50 in data set [3] stood at 3.08.

As to `CCN(CC)CCCCOc1ccc(C(=O)/C=C/c2ccccc2)cc1`, the IC50 at Acetylcholinesterase [1] was 23.2 µM; at Cholinesterase it was 10.2 µM. This molecule also displayed a pH-dependent lipophilicity (logD) in data set [2] of 1.74. In data set [3], the Ratio IC50 was 0.44.

As to `CCN(CC)CCCCCOc1ccc(C(=O)/C=C/c2ccccc2)cc1`, the half-maximal inhibitory concentration (IC50) at Acetylcholinesterase [1] was found to be 34.1 µM; against Cholinesterase, 26.3 µM. Moreover, the logD in data set [2] is 1.84. In data set [3], the Ratio IC50 is 0.77.

Consider `CCN(CC)CCCCCCOc1ccc(C(=O)/C=C/c2ccccc2)cc1`, for which the IC50 amounted to 50.4 µM against Acetylcholinesterase [1] and 18.5 µM against Cholinesterase. Further, the logD in data set [2] worked out at 1.91. For the same molecule, the Ratio IC50 in data set [3] came to 0.37.

For `CN(C)CCCCCOc1ccc(C(=O)/C=C/c2ccccc2)cc1`, the IC50 at Acetylcholinesterase [1] was found to be 13.1 µM; at Cholinesterase, 17.4 µM. The molecule further gave a logD in data set [2] of 1.73. Moreover, in data set [3], the Ratio IC50 was determined as 1.33.

On to `CN(C)CCCCOc1ccc(C(=O)/C=C/c2ccccc2)cc1`, for which the IC50 on Acetylcholinesterase [1] amounted to 8.95 µM; on Cholinesterase, 11.8 µM. This molecule also gave a logD in data set [2] of 1.64. Besides, the Ratio IC50 in data set [3] turned out to be 1.32.

On to `CCCCN(CCCC)CCCCCCOc1ccc(C(=O)/C=C/c2ccccc2)cc1`, for which the IC50 on Acetylcholinesterase [1] was found to be 163 µM; against Cholinesterase, 75.1 µM. Further, the logD in data set [2] was 2.19. Besides, the Ratio IC50 in data set [3] was 0.46.

Take `CCCN(CCC)CCOc1ccc(C(=O)/C=C/c2ccccc2)cc1`: the IC50 against Acetylcholinesterase [1] came to 64.5 µM; against Cholinesterase, 52.6 µM. Besides, the log distribution coefficient (logD) in data set [2] came to 1.86. For the same molecule, the Ratio IC50 in data set [3] stood at 0.81.

Regarding `CCCN(CCC)CCCCCOc1ccc(C(=O)/C=C/c2ccccc2)cc1`, the half-maximal inhibitory concentration (IC50) at Acetylcholinesterase [1] was 29.5 µM; on Cholinesterase, 39.7 µM. In data set [2], this molecule returned a logD of 2.01. In addition, the Ratio IC50 in data set [3] was 2.09.

For `O=C(/C=C/c1ccccc1)c1ccc(O)cc1` [4'-HYDROXYCHALCONE], the half-inhibitory concentration (IC50) on Acetylcholinesterase [1] and at Cholinesterase was over 500 µM in each case.

`CN(C)CCOc1ccc(C(=O)/C=C/c2ccccc2)cc1`: the IC50 at Acetylcholinesterase [1] is 4.68 µM; at Cholinesterase, 20.4 µM. Moreover, the Ki on Acetylcholinesterase [4] is 3.52 µM; on Acetylcholinesterase [5], 7.99 µM. The molecule further registered a logD in data set [2] of 1.49. For the same molecule, in data set [3], the Ratio IC50 is 4.35.

For the molecule `CCCCN(CCCC)CCCOc1ccc(C(=O)/C=C/c2ccccc2)cc1`, the IC50 at Acetylcholinesterase [1] amounted to 152 µM; against Cholinesterase it was 68.3 µM. The same molecule showed a logD in data set [2] of 2.06. In addition, the Ratio IC50 in data set [3] was found to be 0.45.

As to `CCCCN(CCCC)CCCCOc1ccc(C(=O)/C=C/c2ccccc2)cc1`, the IC50 was found to be 21.9 µM at Acetylcholinesterase [1] and 41.9 µM on Cholinesterase. In data set [2], the logD worked out at 2.09. In data set [3], the Ratio IC50 came to 1.91.

On to `CCCCN(CCCC)CCCCCOc1ccc(C(=O)/C=C/c2ccccc2)cc1`, for which the results for the concentration for half-maximal inhibition (IC50) at Acetylcholinesterase [1] and at Cholinesterase were 76.9 µM and 96.9 µM, respectively. The molecule also had a logD in data set [2] of 2.14.

As to `CCCCN(CCCC)CCOc1ccc(C(=O)/C=C/c2ccccc2)cc1`, the IC50 against Acetylcholinesterase [1] was found to be 253 µM; at Cholinesterase it was 279 µM. Besides, the log distribution coefficient (logD) in data set [2] was 2. Moreover, the Ratio IC50 in data set [3] stood at 1.1.

Consider `CN(C)CCCCCCOc1ccc(C(=O)/C=C/c2ccccc2)cc1`, for which the values for the IC50 at Acetylcholinesterase [1] and against Cholinesterase were 14.2 µM and 10.4 µM, respectively. The logD in data set [2] turned out to be 1.8. Also, the Ratio IC50 in data set [3] is 0.73.
